Test results reported in ChEMBL document CHEMBL1128668, “Synthesis of N,N'-substituted piperazine and homopiperazine derivatives with polyamine-like actions at N-methyl-D-aspartate receptors” (J Med Chem, 1995).
pEC50, pIC50: −log10 of the molar value.

What was measured:
[1] = target: T1, Glutamate NMDA receptor (Rattus norvegicus) (UniProt P35439+Q00959+Q00960+Q00961+Q62645+Q8VHN2+Q9R1M7); test: Efficacy in enhancing binding of [3H]- MK-801 to NMDA receptors compared to spermine; assay type: protein-complex assay
Method in brief: (§1)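 Forebrains from adult male Sprague-Dawley rats (175–300 g) homogenized in 5 mM HEPES/4.5 mM Tris (pH 7.7). Membranes were washed extensively, including EDTA cycles, to remove endogenous glutamate, glycine and polyamines. About 100 μg protein was incubated with [3H]MK-801 (final 4–5 nM) and compound (1–1000 μM) for 2 h at room temperature under non-equilibrium conditions, then filtered over PEI-soaked GF/B. Nonspecific binding was taken with 100 μM phencyclidine. Efficacy is given as percent of the spermine-induced increase, ≥3 experiments.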

[2] = target: Glutamate NMDA receptor; test: Ability to enhance [3H]MK-801 binding to NMDA receptors in rat forebrain membranes was calculated with respect to spermine; assay type: cell membranes, Membrane; method in brief: as §1
[3] = target: Glutamate NMDA receptor; test: Inhibition of [3H]MK-801 binding to NMDA receptor by Conantokin-G (with a concentration range of 0.024-12.5 uM) stimulated by the compound at a concentration of 100 uM; assay type: protein-complex assay
[4] = target: Glutamate NMDA receptor
[5] = target: T1, Glutamate NMDA receptor (Rattus norvegicus); test: Efficacy of compound in enhancing binding of [3H]MK-801 to NMDA receptors compared to spermine; assay type: protein-complex assay; method in brief: as §1
[6] = target: Glutamate NMDA receptor; test: Inhibition of [3H]MK-801 binding to NMDA receptor by Conantokin-G (at a concentration range of 0.024-12.5 uM) stimulated by the compound at a concentration of 100 uM; assay type: protein-complex assay

SMILES | Emax [1] [%] | pEC50 [2] | pIC50 [3] | pIC50 [4] | Emax [5] [%] | pIC50 [6]
C1CCN(CCCN2CCN(CCCN3CCCC3)CC2)C1 | 64 | 4.34 |  |  |  | 
CNCCCN1CCN(CCCNC)CC1 | 81 | 4.45 |  |  |  | 
CN(C)CCCN1CCN(CCCN(C)C)CC1 | 66 | 4.43 |  |  |  | 
CN(C)CCN1CCN(CCN(C)C)CC1 | 51 | 3.95 |  |  |  | 
NCCCN1CCN(CCCN)CC1 | 80 | 4.30 |  |  |  | 
CNCCCCN1CCN(CCCCNC)CC1 | 68 | 4.67 | 3.71 |  |  | 
NCCCC(=O)N1CCN(C(=O)CCCN)CC1 | 45 | 3.62 |  |  |  | 
NCCCCN1CCN(CCCCN)CC1 | 71 | 4.25 |  |  |  | 
NCC(=O)N1CCN(C(=O)CN)CC1 | 90 | 4.02 |  |  |  | 
NCCCNCCCCNCCCN [SPERMINE] |  | 5.28 |  | 3.63 | 100 | 
NCC(=O)N1CCCN(C(=O)CN)CC1 |  | 4.74 |  |  | 60 | 3.51
NCCN1CCCN(CCN)CC1 | 43 | 4.29 |  |  |  | 
NCCCN1CCCN(CCCN)CC1 | 76 | 4.61 |  |  |  | 
NCCCCN1CCCN(CCCCN)CC1 | 76 | 4.43 |  |  |  | 
CN(C)CCCCN1CCN(CCCCN(C)C)CC1 | 84 | 4.11 |  |  |  | 
CNCCN1CCN(CCNC)CC1 | 50 | 4.19 |  |  |  | 
